Measured values reported in ChEMBL document CHEMBL1138512, “A class of 2,4-bisanilinopyrimidine Aurora A inhibitors with unusually high selectivity against Aurora B” (J Med Chem, 2009).

Tests used:
[1] = biological target: T1, Aurora kinase A (Homo sapiens, UniProt O14965); experiment: Inhibition of N-terminal flag-tagged Aurora A expressed in Escherichia coli BL21-DE3 by ELISA
T1 sequence (O14965 whole entry): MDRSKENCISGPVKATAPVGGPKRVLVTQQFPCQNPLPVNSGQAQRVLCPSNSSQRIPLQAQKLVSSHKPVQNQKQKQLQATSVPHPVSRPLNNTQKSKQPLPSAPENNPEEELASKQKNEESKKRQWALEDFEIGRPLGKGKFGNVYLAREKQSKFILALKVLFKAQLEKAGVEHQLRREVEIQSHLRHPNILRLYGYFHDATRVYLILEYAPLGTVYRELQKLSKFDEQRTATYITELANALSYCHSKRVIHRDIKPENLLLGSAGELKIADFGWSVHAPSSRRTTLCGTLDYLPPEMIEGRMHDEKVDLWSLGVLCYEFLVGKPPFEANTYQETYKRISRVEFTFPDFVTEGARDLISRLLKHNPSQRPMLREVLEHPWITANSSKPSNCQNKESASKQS

[2] = system: HT-29; experiment: Antiproliferative activity against human HT-29 cells after 4 days by celltiter assay; type: functional, cell-based; settings: HT-29, 96 h
[3] = biological target: T1, Aurora kinase A; experiment: Inhibition of Aurora A in human HCT116 cells assessed as complete loss of phospho-Aurora A staining in centrosomes by immunofluorescence assay; type: cell-based, HCT-116
[4] = biological target: T2, Aurora kinase B (Homo sapiens, UniProt Q96GD4); experiment: Inhibition of N-terminal flag-tagged Aurora B expressed in Escherichia coli BL21-DE3 by ELISA
[5] = biological target: T3, Cyclin-dependent kinase 2 (Homo sapiens, UniProt P24941); experiment: Inhibition of CDK2/cyclin A
[6] = biological target: T2, Aurora kinase B; experiment: Inhibition of Aurora B in human HCT116 cells assessed as complete loss of phospho-histone H3 staining by immunofluorescence assay
[7] = biological target: T2, Aurora kinase B; experiment: Inhibition of Aurora B in human HT29 cells assessed as complete loss of phospho-histone H3 staining by immunofluorescence assay; type: cell-based, HT-29
Procedure, shortened: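 Immunofluorescence for phospho-S10 histone H3 in HCT116 or HT29 cells, scored visually. Value taken as the lowest inhibitor concentration giving complete loss of staining, so it lies above the IC50. Units µM.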

[8] = biological target: Aurora kinase A (Homo sapiens, UniProt O14965, T217E); experiment: Inhibition of N-terminal flag-tagged Aurora A T217E mutant expressed in Escherichia coli BL21-DE3
[9] = biological target: Aurora kinase B (Homo sapiens, UniProt Q96GD4, E161T); experiment: Inhibition of N-terminal flag-tagged Aurora B E161T mutant expressed in Escherichia coli BL21-DE3
[10] = system: HCT-116; experiment: Antiproliferative activity against human HCT116 cells after 4 days by celltiter assay; type: functional, cell-based; settings: HCT-116, 96 h
[11] = biological target: Fibroblast growth factor receptor 3 (Homo sapiens) (UniProt P22607); experiment: Inhibition of human FGFR3 at 1 uM assessed as residual enzyme activity
[12] = biological target: Ephrin type-B receptor 2 (Homo sapiens) (UniProt P29323); experiment: Inhibition of human EphB2 at 1 uM assessed as residual enzyme activity
[13] = biological target: T3, Cyclin-dependent kinase 2; experiment: Inhibition of human CDK2/cyclin E at 1 uM assessed as residual enzyme activity
[14] = biological target: Dual specificity mitogen-activated protein kinase kinase 1 (Homo sapiens) (UniProt Q02750); experiment: Inhibition of human MEK1 at 1 uM assessed as residual enzyme activity
[15] = biological target: Tyrosine-protein kinase receptor UFO (Homo sapiens) (UniProt P30530); experiment: Inhibition of human Axl at 1 uM assessed as residual enzyme activity
[16] = species: Homo sapiens; experiment: Inhibition of human PKA at 1 uM assessed as residual enzyme activity
[17] = biological target: Receptor-type tyrosine-protein kinase FLT3 (Homo sapiens) (UniProt P36888); experiment: Inhibition of human Flt3 at 1 uM assessed as residual enzyme activity
[18] = biological target: Aurora kinase A (Homo sapiens) (UniProt O14965); experiment: Inhibition of human Aurora A at 1 uM assessed as residual enzyme activity
[19] = biological target: RAC-beta serine/threonine-protein kinase (Homo sapiens) (UniProt P31751); experiment: Inhibition of human PKBbeta at 1 uM assessed as residual enzyme activity
[20] = biological target: RAF proto-oncogene serine/threonine-protein kinase (Homo sapiens) (UniProt P04049); experiment: Inhibition of human c-RAF at 1 uM assessed as residual enzyme activity
[21] = biological target: Ribosomal protein S6 kinase beta-1 (Homo sapiens) (UniProt P23443); experiment: Inhibition of human p70S6K at 1 uM assessed as residual enzyme activity
[22] = biological target: Tyrosine-protein kinase Lck (Homo sapiens) (UniProt P06239); experiment: Inhibition of human Lck at 1 uM assessed as residual enzyme activity
[23] = biological target: Tyrosine-protein kinase ABL2 (Mus musculus) (UniProt Q4JIM5); experiment: Inhibition of mouse ARG at 1 uM assessed as residual enzyme activity
[24] = biological target: BDNF/NT-3 growth factors receptor (Homo sapiens) (UniProt Q16620); experiment: Inhibition of human TrkB at 1 uM assessed as residual enzyme activity
[25] = biological target: Casein kinase II (Homo sapiens) (UniProt P67870+P68400+P19784); experiment: Inhibition of human CK2 at 1 uM assessed as residual enzyme activity; type: protein-complex assay
[26] = biological target: Cyclin-dependent kinase 1/cyclin B1 (Homo sapiens) (UniProt P06493+P14635); experiment: Inhibition of human CDK1/cyclin B at 1 uM assessed as residual enzyme activity
[27] = biological target: Hepatocyte growth factor receptor (Homo sapiens) (UniProt P08581); experiment: Inhibition of human Met at 1 uM assessed as residual enzyme activity
[28] = biological target: Mitogen-activated protein kinase 8 (Homo sapiens) (UniProt P45983); experiment: Inhibition of human JNK1alpha1 at 1 uM assessed as residual enzyme activity
[29] = biological target: Tyrosine-protein kinase ZAP-70 (Homo sapiens) (UniProt P43403); experiment: Inhibition of human ZAP-70 at 1 uM assessed as residual enzyme activity
[30] = biological target: Insulin receptor (Homo sapiens) (UniProt P06213); experiment: Inhibition of human insulin receptor at 1 uM assessed as residual enzyme activity
[31] = biological target: Tyrosine-protein kinase CSK (Homo sapiens) (UniProt P41240); experiment: Inhibition of human CSK at 1 uM assessed as residual enzyme activity
[32] = biological target: Proto-oncogene tyrosine-protein kinase receptor Ret (Homo sapiens) (UniProt P07949); experiment: Inhibition of human Ret at 1 uM assessed as residual enzyme activity
[33] = biological target: Tyrosine-protein kinase ABL1 (Mus musculus) (UniProt P00520); experiment: Inhibition of mouse ABL at 1 uM assessed as residual enzyme activity
[34] = biological target: RAC-alpha serine/threonine-protein kinase (Homo sapiens) (UniProt P31749); experiment: Inhibition of human PKBalpha at 1 uM assessed as residual enzyme activity
[35] = biological target: Serine/threonine-protein kinase Chk1 (Homo sapiens) (UniProt O14757); experiment: Inhibition of human CHK1 at 1 uM assessed as residual enzyme activity
[36] = biological target: RAC-gamma serine/threonine-protein kinase (Homo sapiens) (UniProt Q9Y243); experiment: Inhibition of human PKBgamma at 1 uM assessed as residual enzyme activity
[37] = biological target: Glycogen synthase kinase-3 beta (Homo sapiens) (UniProt P49841); experiment: Inhibition of human GSK3-beta at 1 uM assessed as residual enzyme activity
[38] = biological target: Epidermal growth factor receptor (Homo sapiens) (UniProt P00533); experiment: Inhibition of human EGFR at 1 uM assessed as residual enzyme activity
[39] = biological target: Platelet-derived growth factor receptor beta (Homo sapiens) (UniProt P09619); experiment: Inhibition of human PDGFRbeta at 1 uM assessed as residual enzyme activity
[40] = biological target: Proto-oncogene tyrosine-protein kinase Src (Homo sapiens) (UniProt P12931); experiment: Inhibition of human c-SRC at 1 uM assessed as residual enzyme activity
Proto-oncogene tyrosine-protein kinase Src (Homo sapiens), sequence (P12931 2-536 limits assumed): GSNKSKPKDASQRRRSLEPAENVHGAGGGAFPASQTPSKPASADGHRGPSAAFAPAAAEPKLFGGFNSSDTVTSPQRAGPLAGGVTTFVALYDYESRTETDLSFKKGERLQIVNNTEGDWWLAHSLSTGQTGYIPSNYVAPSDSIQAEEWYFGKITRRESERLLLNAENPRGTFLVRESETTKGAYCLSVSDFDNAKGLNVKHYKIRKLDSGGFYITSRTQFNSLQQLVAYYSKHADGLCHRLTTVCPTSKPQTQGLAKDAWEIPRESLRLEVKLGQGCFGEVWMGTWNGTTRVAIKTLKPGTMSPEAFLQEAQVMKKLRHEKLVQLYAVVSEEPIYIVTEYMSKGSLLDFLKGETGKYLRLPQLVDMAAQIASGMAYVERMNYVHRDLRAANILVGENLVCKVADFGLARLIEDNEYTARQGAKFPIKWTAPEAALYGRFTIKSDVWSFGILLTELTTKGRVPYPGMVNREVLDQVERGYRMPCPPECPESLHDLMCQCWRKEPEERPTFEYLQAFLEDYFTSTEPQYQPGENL

T2 sequence (Q96GD4 whole entry): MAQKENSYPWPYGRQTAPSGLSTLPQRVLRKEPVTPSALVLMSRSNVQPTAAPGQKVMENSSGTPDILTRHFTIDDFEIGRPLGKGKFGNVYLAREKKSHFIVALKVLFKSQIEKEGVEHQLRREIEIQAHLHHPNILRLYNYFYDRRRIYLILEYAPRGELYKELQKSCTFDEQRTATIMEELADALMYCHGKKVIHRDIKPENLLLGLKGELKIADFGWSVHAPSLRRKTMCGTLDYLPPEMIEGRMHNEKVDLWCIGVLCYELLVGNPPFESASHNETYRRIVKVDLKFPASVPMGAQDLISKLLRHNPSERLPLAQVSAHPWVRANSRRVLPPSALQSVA
Receptor-type tyrosine-protein kinase FLT3 (Homo sapiens), sequence (P36888 whole entry): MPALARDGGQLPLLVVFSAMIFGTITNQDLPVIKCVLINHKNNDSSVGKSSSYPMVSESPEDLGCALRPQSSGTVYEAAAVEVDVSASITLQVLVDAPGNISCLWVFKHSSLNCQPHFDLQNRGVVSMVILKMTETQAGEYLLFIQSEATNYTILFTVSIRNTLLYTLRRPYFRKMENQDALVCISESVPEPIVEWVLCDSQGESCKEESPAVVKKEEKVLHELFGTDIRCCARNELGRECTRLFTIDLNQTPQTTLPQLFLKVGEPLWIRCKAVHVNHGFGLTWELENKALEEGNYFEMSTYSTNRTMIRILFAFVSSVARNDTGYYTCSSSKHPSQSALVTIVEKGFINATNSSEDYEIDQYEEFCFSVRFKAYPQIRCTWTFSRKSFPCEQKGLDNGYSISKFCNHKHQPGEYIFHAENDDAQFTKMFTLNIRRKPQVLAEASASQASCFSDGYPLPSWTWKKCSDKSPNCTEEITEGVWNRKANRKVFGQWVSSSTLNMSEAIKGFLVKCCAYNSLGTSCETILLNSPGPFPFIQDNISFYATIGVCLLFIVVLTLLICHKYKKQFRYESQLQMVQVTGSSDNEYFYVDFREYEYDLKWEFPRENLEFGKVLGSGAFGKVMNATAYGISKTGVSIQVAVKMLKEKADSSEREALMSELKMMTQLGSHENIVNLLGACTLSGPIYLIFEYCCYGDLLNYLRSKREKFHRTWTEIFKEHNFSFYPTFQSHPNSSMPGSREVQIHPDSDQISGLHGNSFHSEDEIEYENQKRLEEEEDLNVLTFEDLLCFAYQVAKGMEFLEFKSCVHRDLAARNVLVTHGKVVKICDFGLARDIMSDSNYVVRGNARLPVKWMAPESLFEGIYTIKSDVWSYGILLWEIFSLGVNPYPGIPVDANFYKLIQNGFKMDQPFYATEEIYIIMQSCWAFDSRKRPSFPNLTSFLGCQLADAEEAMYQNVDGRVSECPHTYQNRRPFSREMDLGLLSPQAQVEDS
Cyclin-dependent kinase 1/cyclin B1 (Homo sapiens), sequence (P06493 whole entry, looked up): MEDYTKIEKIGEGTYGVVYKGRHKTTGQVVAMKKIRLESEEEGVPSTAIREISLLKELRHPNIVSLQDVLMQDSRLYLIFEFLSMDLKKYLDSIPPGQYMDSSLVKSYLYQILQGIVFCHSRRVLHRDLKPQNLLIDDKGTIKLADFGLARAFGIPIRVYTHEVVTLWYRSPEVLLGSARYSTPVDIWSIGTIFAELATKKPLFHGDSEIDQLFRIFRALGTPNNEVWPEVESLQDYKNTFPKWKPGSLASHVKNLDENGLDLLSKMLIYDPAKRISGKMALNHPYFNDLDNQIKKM
Cyclin-dependent kinase 1/cyclin B1 (Homo sapiens), sequence (P14635 whole entry, looked up): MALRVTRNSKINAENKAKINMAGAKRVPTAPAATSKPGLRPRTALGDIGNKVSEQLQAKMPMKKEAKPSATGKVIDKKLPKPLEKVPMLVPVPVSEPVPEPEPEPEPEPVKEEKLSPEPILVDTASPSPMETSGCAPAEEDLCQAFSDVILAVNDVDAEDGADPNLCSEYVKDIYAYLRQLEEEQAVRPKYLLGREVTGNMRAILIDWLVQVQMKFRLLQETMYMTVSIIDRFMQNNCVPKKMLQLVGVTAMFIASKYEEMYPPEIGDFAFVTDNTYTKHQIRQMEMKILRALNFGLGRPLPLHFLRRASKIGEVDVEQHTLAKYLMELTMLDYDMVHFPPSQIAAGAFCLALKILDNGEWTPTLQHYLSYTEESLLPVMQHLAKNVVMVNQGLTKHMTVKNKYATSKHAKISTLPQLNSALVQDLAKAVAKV
Dual specificity mitogen-activated protein kinase kinase 1 (Homo sapiens), sequence (Q02750 whole entry): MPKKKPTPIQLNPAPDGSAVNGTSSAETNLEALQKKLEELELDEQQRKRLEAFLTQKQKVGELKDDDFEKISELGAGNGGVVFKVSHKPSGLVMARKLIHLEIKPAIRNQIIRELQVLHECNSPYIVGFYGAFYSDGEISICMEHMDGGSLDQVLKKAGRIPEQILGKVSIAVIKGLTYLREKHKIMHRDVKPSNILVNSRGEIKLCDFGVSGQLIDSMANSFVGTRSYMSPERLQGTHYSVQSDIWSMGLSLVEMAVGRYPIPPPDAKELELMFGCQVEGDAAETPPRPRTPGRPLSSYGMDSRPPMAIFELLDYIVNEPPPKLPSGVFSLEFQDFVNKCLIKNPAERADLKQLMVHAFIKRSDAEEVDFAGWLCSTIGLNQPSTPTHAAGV
RAF proto-oncogene serine/threonine-protein kinase (Homo sapiens), sequence (P04049 whole entry): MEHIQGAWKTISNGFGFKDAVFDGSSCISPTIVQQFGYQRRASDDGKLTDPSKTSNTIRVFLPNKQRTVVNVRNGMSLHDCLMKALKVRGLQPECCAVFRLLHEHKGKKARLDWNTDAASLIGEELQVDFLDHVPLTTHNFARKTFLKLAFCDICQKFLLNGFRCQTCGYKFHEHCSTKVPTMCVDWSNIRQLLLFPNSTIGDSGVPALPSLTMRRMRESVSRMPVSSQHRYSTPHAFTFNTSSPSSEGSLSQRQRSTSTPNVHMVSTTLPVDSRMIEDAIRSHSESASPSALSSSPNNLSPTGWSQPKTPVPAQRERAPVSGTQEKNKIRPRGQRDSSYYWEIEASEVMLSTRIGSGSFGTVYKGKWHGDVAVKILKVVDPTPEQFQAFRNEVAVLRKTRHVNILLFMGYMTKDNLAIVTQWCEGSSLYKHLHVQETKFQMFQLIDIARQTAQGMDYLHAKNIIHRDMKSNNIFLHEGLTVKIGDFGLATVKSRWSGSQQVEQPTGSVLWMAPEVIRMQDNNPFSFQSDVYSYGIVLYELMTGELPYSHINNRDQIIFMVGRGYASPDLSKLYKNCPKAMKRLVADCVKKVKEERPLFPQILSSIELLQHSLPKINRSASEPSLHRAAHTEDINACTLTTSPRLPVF
BDNF/NT-3 growth factors receptor (Homo sapiens), sequence (Q16620 32-822 limits assumed): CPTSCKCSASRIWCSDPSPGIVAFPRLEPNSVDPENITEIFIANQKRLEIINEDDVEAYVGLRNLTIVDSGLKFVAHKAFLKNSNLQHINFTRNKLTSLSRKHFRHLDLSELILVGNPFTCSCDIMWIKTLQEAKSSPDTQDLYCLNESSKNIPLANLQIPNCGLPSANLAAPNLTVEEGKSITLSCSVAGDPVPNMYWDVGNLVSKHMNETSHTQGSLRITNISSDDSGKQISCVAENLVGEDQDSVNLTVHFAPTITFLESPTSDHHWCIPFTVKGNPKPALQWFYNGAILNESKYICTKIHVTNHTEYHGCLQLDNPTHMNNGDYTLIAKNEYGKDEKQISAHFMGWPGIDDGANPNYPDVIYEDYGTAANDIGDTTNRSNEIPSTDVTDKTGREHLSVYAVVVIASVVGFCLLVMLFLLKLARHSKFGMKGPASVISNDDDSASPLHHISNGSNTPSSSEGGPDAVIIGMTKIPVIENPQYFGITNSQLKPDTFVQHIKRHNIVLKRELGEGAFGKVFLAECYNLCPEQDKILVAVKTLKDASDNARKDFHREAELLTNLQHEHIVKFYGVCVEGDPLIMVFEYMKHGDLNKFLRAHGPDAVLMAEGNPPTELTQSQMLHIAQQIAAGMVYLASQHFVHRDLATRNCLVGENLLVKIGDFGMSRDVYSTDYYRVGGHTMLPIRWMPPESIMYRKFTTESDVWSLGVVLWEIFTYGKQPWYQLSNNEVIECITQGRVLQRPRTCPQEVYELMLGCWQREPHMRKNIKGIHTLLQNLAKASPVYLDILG
Tyrosine-protein kinase CSK (Homo sapiens), sequence (P41240 2-450 limits assumed): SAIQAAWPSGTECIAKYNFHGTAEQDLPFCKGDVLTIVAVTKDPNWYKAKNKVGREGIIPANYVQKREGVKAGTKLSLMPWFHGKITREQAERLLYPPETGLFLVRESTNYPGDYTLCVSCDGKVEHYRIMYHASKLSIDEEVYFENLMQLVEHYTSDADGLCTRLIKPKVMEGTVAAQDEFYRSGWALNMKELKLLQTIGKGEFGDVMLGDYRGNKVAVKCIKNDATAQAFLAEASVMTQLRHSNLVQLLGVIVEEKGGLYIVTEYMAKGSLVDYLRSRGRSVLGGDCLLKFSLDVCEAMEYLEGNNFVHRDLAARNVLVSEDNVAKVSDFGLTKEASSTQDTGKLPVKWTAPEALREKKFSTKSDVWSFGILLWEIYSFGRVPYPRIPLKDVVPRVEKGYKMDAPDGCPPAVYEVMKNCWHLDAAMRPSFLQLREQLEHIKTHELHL
Aurora kinase B (Homo sapiens, UniProt Q96GD4, E161T), sequence (Q96GD4 whole entry E161T): as the sequence (Q96GD4 whole entry) above, with E161T counted along it

For CN(C)C(=O)c1ccc(Nc2nc(Nc3ccc(O)cc3)ncc2F)cc1, the IC50 [1] was 0.64 µM.
With Fc1ccc(Nc2ncc(F)c(Nc3ccc(F)cc3)n2)cc1 the IC50 [1] was 0.2 µM.
Work on O=C(Nc1ccc(Nc2nc(Nc3ccc(O)cc3)ncc2F)cc1)c1ccccc1 yielded an IC50 [1] of 0.018 µM.
In the case of Oc1ccc(Nc2cc(Cl)nc(Nc3ccc(O)cc3)n2)cc1, the IC50 [1] is reported as greater than 17 µM.
Oc1ccc(Nc2ncc(Cl)c(Nc3ccc(O)cc3)n2)cc1 gave an IC50 [1] of 0.008 µM.
Cc1cc(Nc2ccc(O)cc2)nc(Nc2ccc(O)cc2)n1 showed an IC50 [1] greater than 17 µM.
Work on COc1ccccc1NC(=O)c1ccc(Nc2nc(Nc3ccc(O)cc3)ncc2F)cc1 yielded an IC50 [1] of 0.078 µM.
Work on NC(=O)c1ccc(Nc2nc(Nc3ccc(O)cc3)ncc2F)cc1 yielded an IC50 [1] of 0.16 µM.
Compound COc1ccc(NC(=O)c2ccc(Nc3nc(Nc4ccc(O)cc4)ncc3F)cc2)cc1 has an IC50 [1] of 0.014 µM.
O=C(Nc1ccccc1)c1ccc(Nc2nc(Nc3ccc(O)cc3)ncc2F)cc1 was tested, and the IC50 [1] was 0.019 µM.
O=C(Nc1ccccc1O)c1ccc(Nc2nc(Nc3ccc(O)cc3)ncc2F)cc1 showed an IC50 [1] of 0.028 µM.
In the case of CCN1CCN(C(=O)Cc2ccc(Nc3ncc(F)c(Nc4ccc(C(=O)Nc5ccccc5Cl)cc4)n3)cc2)CC1, the IC50 [2] is reported as 2.9 µM, the IC50 [3] is reported as 2.5 µM and the IC50 [4] is reported as 3.4 µM. For the same compound, the IC50 [5] was greater than 16 µM, the IC50 [6] was greater than 50 µM and the IC50 [7] was greater than 27 µM. The IC50 [1] was 0.0034 µM, the IC50 [8] was 2 µM and the IC50 [9] was 0.055 µM. The IC50 [10] was 0.19 µM.
For O=C(Nc1cccc(O)c1)c1ccc(Nc2nc(Nc3ccc(O)cc3)ncc2F)cc1, the IC50 [1] was 0.019 µM.
Cc1ccccc1Nc1nc(Nc2ccc(O)cc2)ncc1F gave an IC50 [1] of 0.067 µM.
With COc1cccc(Nc2nc(Nc3ccc(O)cc3)ncc2F)c1 the IC50 [1] was 0.26 µM.
In the case of O=C(NC1CC1)c1ccc(Nc2nc(Nc3ccc(O)cc3)ncc2F)cc1, the IC50 [2] is reported as 27 µM, the IC50 [4] is reported as 3.8 µM and the IC50 [6] is reported as greater than 25 µM. The IC50 [7] was greater than 30 µM, the IC50 [1] was 0.054 µM and the IC50 [10] was 2 µM.
COc1cccc(NC(=O)c2ccc(Nc3nc(Nc4ccc(O)cc4)ncc3F)cc2)c1 gave an IC50 [1] of 0.036 µM.
Oc1ccc(Nc2ncc(F)c(Nc3ccc(O)cc3)n2)cc1 showed an IC50 [1] of 0.03 µM.
Cc1ccc(NC(=O)c2ccc(Nc3nc(Nc4ccc(O)cc4)ncc3F)cc2)cc1 showed an IC50 [1] of 0.18 µM.
Compound O=C(Nc1ccccc1Cl)c1ccc(Nc2nc(Nc3ccc(O)cc3)ncc2F)cc1 has an Activity [11] of 40%, an IC50 [2] of 17 µM and an Activity [12] of 104%. It also gave an Activity [13] of 44%, an Activity [14] of 103% and an Activity [15] of 54%. For the same compound, the Activity [16] was 87%, the IC50 [3] was 5 µM and the IC50 [4] was 1.9 µM. It also gave an Activity [17] of 6%, an Activity [18] of 1% and an Activity [19] of 103%. The Activity [20] was 64%, the Activity [21] was 25% and the Activity [22] was 42%. It also gave an IC50 [5] of 3.2 µM, an Activity [23] of 57% and an Activity [24] of 76%. It also gave an Activity [25] of 88%, an Activity [26] of 60% and an IC50 [6] greater than 25 µM. It also gave an Activity [27] of 57%, an IC50 [7] greater than 30 µM and an IC50 [1] of 0.01 µM. The Activity [28] was 31%, the Activity [29] was 100% and the Activity [30] was 102%. It also gave an Activity [31] of 100%, an Activity [32] of 7% and an Activity [33] of 76%. The Activity [34] was 96%, the Activity [35] was 82% and the Activity [36] was 91%. It also gave an Activity [37] of 90%, an Activity [38] of 54% and an IC50 [10] of 0.87 µM. The Activity [39] was 111% and the Activity [40] was 66%.
Cc1cccc(Nc2ncc(F)c(Nc3cccc(C)c3)n2)c1 showed an IC50 [1] of 0.68 µM.
COc1ccccc1Nc1nc(Nc2ccc(O)cc2)ncc1F showed an IC50 [1] of 0.02 µM.
Compound O=C(Nc1ccc(O)cc1)c1ccc(Nc2nc(Nc3ccc(O)cc3)ncc2F)cc1 has an IC50 [1] of 0.013 µM.
